# HKDC1 inh: inhibitors of human hexokinase HKDC1; Q2TB90; recombinant HKDC1, G6PDH/diaphorase resazurin coupled fluorescence; inhibition, % at 20 µM; 0.16% of 340,000 active; AID 493160;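 active means inhibition above about 35% when tested at 20 µM, limit read from the data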;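 further: plate controls were DMSO wells with enzyme for no effect and DMSO wells lacking enzyme for full effect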
#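 Test system: recombinant HKDC1 (HK5) hexokinase enzyme, produced in-house; Amount: enzyme 5 µg/mL final; Buffer or medium: Tris pH 8.0 buffer with MgCl2, Tween-20, BSA, BME; Reagent: glucose and ATP substrates; Doses: 20 µM test compound, 1% DMSO; Incubation: 90 min reaction incubation at room temperature, dark; Detection: resorufin fluorescence at 613 nm.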
# A1 inh: inhibitors of the anti-apoptotic protein A1, read as caspase activation. MEF A1-2A-BIM cells, Caspase-Glo 3/7 luminescence, 3 h; percent of clofoctol response, vehicle zero. caspase activation, % (test concentration not listed). 0.066% of 330,000 active;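 active means over half of replicate activation scores above 10%, or exactly half above 10 with the replicate mean above 10; inconclusive means replicate mean below 10 yet half the replicates above 10; inactive means over half of replicates below 10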
# AI-2 QS modul: modulates the Vibrio harveyi AI-2 quorum sensing system; Vibrio harveyi JMH597 AI-2 luminescence/OD600 ratio, 9 h; hits give low values; strain lacks LuxN and CqsS sensors; 0 = neutral-control median; 0.4% of 300,000 active; activity change, % at 7.5 µM; in the data active means activity change below about -75%, passing the limit was not always enough; inconclusive means no clear call, values can overlap the other calls;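 further: luminescence divided by OD600 gain over 9 h not by final OD600 alone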
# ATG4B inh: ATG4B (human) cysteine protease inhibition | AID 504462 | ATG4B cleavage of LC3-PLA2, NBD-HPC fluorescence, 1 h | inhibition, % at 8.33 µM | 0.51% of 340,000 active | Q9Y4P1; in the data active means inhibition above about 40%
# HDAC3 inhib: blocks human histone deacetylase 3; recombinant HDAC3, fluorogenic peptide/trypsin coupled, fluorescence; O15379; 0.15% of 320,000 active; inhibition, % at 8.3 µM; in the data active means inhibition above about 26%, passing the limit was not always enough; inconclusive means no clear call, values can overlap the other calls
# LANA-H2A inh: blocks KSHV LANA binding to histone H2A/H2B | cell-free LANA-H2A/H2B peptide, fluorescence polarization | AID 2629 | Q9QR71 | inhibition, % (no concentration beside the values) | 0.6% of 320,000 active; in the data active means inhibition mostly above about 10%, no sharp cut-off; inactive means mostly below about 6.7%
# HKDC1 act conf2: HKDC1 (human) activation, single-dose confirmed | shares compounds with HKDC1 inh | recombinant HKDC1, G6PDH/diaphorase resazurin fluorescence; hits give low values | inhibition, % at 20 µM | 14% of 740 active;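 active means inhibition at or below a set negative limit, negative inhibition meaning the enzyme was activated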
# ATG4B confirm: ATG4B (human) inhibition, single-dose confirmed; shares compounds with ATG4B inh; ATG4B protease fluorescent substrate cleavage assay; inhibition, % at 8.33 µM; 92% of 320 active; in the data active means inhibition above about 39%
# PLA2 ctr: counter-screen for ATG4B inhibitors: human phospholipase A2; 66% of 1,600 active; inhibition, % at 8.33 µM; purified PLA2, NBD-C6-HPC fluorescence, 45 min; AID 588402; shares compounds with ATG4B inh; in the data active means inhibition above about 50%
# Target sequence (P04054 whole entry, looked up): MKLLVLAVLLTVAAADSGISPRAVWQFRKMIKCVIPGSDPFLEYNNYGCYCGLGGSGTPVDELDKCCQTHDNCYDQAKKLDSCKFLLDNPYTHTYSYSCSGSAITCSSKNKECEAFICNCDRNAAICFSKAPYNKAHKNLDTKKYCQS
# An asterisk follows results filed as active; ? = inconclusive; nt = no result shown. Only some compounds are listed: those with a hit (about 1.8% of all), similar ones and a draw of the others.
SMILES,HKDC1 inh,A1 inh,AI-2 QS modul,ATG4B inh,HDAC3 inhib,LANA-H2A inh,PLA2 ctr,others
Cc1ccc(CN2C3CCCC2CC(NC(=S)NCc2ccccc2)C3)cc1 (stereo unspecified),-6,0,-39,43*,-5,-2,40,ATG4B confirm=67*
Cc1ccc(-c2nn(Cc3ccccc3)cc2C(=O)O)cc1,2,0,3,-3,-3,-1,nt,
CN1CCc2cc3c(c4c2C1Cc1ccccc1-4)OCO3 (stereo unspecified),32,-1,8,-6,-3,4,nt,HKDC1 act conf2=-1
Clc1ccccc1CN1CCN(c2ccccc2Cl)CC1,-9,0,41,46*,7,-5,47,ATG4B confirm=70*
COC(=O)[C@@H]1[C@@H](C(=O)OC)C2(c3ccccc3-c3ccccc32)N(c2ccc(Cl)cc2)N1C#N,62*,-1,13,12,10,-1,nt,HKDC1 act conf2=43
CCOC(=O)C1=C(C)N(C)C2(C)CC1c1ccccc1O2 (stereo unspecified),-7,0,20,48*,8,1,26,
COC(=O)C[C@]1(C(=O)OC)CN(C#N)N(c2ccc(Cl)cc2)C12c1ccccc1-c1ccccc12,87*,0,6,-1,10,-5,nt,HKDC1 act conf2=62
CN(C)[C@@H]1C(=O)C(C(N)=O)=C(O)[C@@]2(O)C(=O)C3=C(O)c4c(O)ccc(Cl)c4[C@@](C)(O)C3C[C@@H]12 (stereo partly specified),5,nt,nt,80*,nt,nt,13,ATG4B confirm=47*
COc1ccc(-c2cc(=Nc3cccc(C(=O)O)c3)c3cc(C)ccc3o2)cc1,3,-8,22,61*,-68,-2,76*,
Nc1cnn(-c2ccccc2)c(=O)c1Cl,45*,1,21,-8,0,-1,nt,HKDC1 act conf2=-22
Cc1cc(S(=O)(=O)NCc2ccccc2)ccc1OCC(=O)N1CCN(C)CC1,-6,0,20,-5,1,-1,nt,
O=c1c2ccccc2nc(/C=C/c2ccccc2)n1-c1ccccc1O,5,-1,12,62*,-5,1,70*,
Cc1ccc(Cn2cc(C=O)c(-c3ccc(F)cc3)n2)cc1,-1,0,2,10,-1,-2,nt,
Cc1ccc(NC(=O)[C@@H](NC(=O)N2C[C@H]3C[C@@H](C2)c2cccc(=O)n2C3)C(C)C)cc1,-2,0,14,-20,-1,5,nt,
OC1/C(=C/c2ccccc2C(F)(F)F)N2CCC1CC2 (stereo unspecified),-4,-1,4,-8,-4,0,nt,
COc1ccc(/C=C/C(=O)NC(=S)N2C[C@H]3C[C@H](C2)c2cccc(=O)n2C3)cc1OC,1,0,18,-2,5,3,nt,
CC12CC(c3ccccc3O1)C(C(=O)OCc1ccccc1)C(=O)N2 (stereo unspecified),-2,0,10,-3,8,-5,nt,
Clc1ccccc1N1CCN(Cc2ccc3c(c2)OCO3)CC1,1,1,6,23,2,4,nt,
Cc1ccc(-c2nn(Cc3ccccc3)cc2C=O)cc1,-7,1,8,48*,1,-6,59*,
Cc1cc(OCC(=O)NC(Cc2ccc(Cl)cc2)C(=O)O)c2c3c(c(=O)oc2c1)CCCC3 (stereo unspecified),5,1,3,45*,-28,4,72*,
O=C1NC(=O)C2(CCCC2)C(=O)N1,-2,nt,nt,2,nt,nt,nt,
CC1(C)COC(Nc2cccc(Cl)c2)=N1,-2,1,10,-11,8,2,nt,
Cc1ccc(-c2nn(Cc3ccccc3)cc2C=O)cc1C,-14,?,8,61*,-3,-4,78*,
Cc1cc(C(=O)CS(=O)c2ccc(F)cc2)cc(C)c1OC(=O)N(C)C (stereo unspecified),-5,0,6,13,-1,4,nt,
